Compound activity (PubChem)
RORa activator: RORA (human) activation. AID 560. activation, % at 10 µM. CHO-K1 Gal4-RORA LBD luciferase reporter, luminescence; percent increase over mock-subtracted basal signal. P35398. 65,000 compounds, 1.5% hits;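 active = activation above the mean of all tested compounds plus 3 SD, cut at about 49% in these data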;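 also: 0% = DMSO-treated RORA cells and 100% = added signal equal to DMSO minus mock-transfected cells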
Ec RNAP inh: blocks E. coli RNA polymerase transcription | fluorescence transcription assay | inhibition, %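 (tested at 10 µM)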 | 62,000 compounds, 0.2% hits; in the data active = inhibition above about 20%;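 also: 0% = enzyme without compound and 100% = no enzyme blank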
SF1 activator: SF-1 (human) activation; activation, % at 10 µM; AID 522; Q13285; CHO-K1 Gal4-SF-1 LBD luciferase reporter; % increase over DMSO SF-1-specific signal; 65,000 compounds, 1.9% hits;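 active = activation above the mean activation of all tested compounds plus 3 SD, cut at about 50% in these data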
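Assay system: CHO-K1 cells co-transfected with Gal4 DBD–human SF-1 LBD, 5xGal4 luciferase reporter / Input: 4,000 cells per well / Incubation: 20 h compound exposure at 37 °C after 1 h cell settling / Detection: SteadyLite luciferase luminescence / Control set: DMSO negative control and −SF1 background wells / Replication: one test per compound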
JNK3 blocker: blocks human JNK3 kinase activity; P53779; purified JNK3 kinase activity, HTS; inhibition, % at 8 µM; 60,000 compounds, 0.61% hits; AID 746; in the data active = inhibition above about 17%;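 also: 0% = DMSO and 100% = reference inhibitor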
Target sequence (P53779 whole entry, looked up): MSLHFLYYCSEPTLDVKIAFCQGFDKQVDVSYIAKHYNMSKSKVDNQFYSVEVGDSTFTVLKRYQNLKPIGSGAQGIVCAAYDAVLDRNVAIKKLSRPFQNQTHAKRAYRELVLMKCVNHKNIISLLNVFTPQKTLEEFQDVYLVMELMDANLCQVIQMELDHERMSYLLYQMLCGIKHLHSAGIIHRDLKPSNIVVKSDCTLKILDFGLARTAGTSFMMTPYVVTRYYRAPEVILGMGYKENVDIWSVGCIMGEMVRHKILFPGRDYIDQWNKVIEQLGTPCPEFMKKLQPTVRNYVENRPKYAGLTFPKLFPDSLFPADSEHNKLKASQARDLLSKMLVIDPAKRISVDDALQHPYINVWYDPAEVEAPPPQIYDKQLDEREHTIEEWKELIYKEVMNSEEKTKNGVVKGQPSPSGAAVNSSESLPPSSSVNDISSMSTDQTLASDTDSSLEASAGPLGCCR
BAP1 inh: blocks human BAP1 ubiquitin-AMC hydrolysis. Q92560. recombinant BAP1, Ub-AMC hydrolysis fluorescence kinetic; stronger effect = lower value. 72,000 compounds, 0.48% hits. activity remaining (% of control), % at 20 µM. AID 436;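 active = activity remaining at or below 50% of control, provided the compound also passes the data quality filters; inactive = the rest, including low values that fail the filters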;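 also: 100% = DMSO wells rate and 0% = substrate alone blank rate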
Active calls of the source: *; / = no result shown. Hits are enriched below; roughly 3.2% of the tested compounds scored in any of these assays.

SMILES | RORa activator | Ec RNAP inh | SF1 activator | JNK3 blocker | BAP1 inh
Cc1ccc(N2C(=O)c3ccccc3C2Nc2cccnc2)nc1 (stereo not drawn) | -3 | 4 | 12 | 2 | 101
O=C1c2ccccc2-c2onc3ccc(NCc4ccco4)c1c23 | 27 | / | 31 | 33* | 66
Cc1nc2cc(NC(=O)N3c4ccccc4CC3C)ccc2o1 (stereo not drawn) | 41 | 5 | 79* | 11 | 84
COc1ccc(NC(=O)Cn2nnc(-c3ccccc3F)n2)cc1 | -1 | 12 | -5 | 0 | 122
CCCCOC(=O)C(C)Oc1ccc(=O)n(-c2ccccc2)n1 (stereo not drawn) | 57* | 5 | 4 | -6 | 104
Nc1c(S(=O)(=O)c2cccs2)c2nc3ccccc3nc2n1Cc1ccc2c(c1)OCO2 | 5 | 0 | 14 | 3 | /
N/C(=N\O)c1ccc(NC(=O)c2cccs2)cc1 | 36 | 8 | 52* | 13 | 104
CCOc1ccc(OCC)c(NC(=O)C2CCCN2S(=O)(=O)c2cccc3cccnc23)c1 (stereo not drawn) | 6 | 8 | 58* | 7 | 88
COCCN1C(=O)C(O)=C(C(C)=O)C1c1ccc(OC)c(OC)c1 (stereo not drawn) | 2 | 24* | 10 | 0 | 102
Clc1nc2sccn2c1/C=N/n1cnc2ccccc21 | 52* | -3 | 40 | / | /
Cc1ccc2[nH]c3c(c2c1)CCc1cn[nH]c1-3 | 2 | 6 | 21 | 43* | 141
O=c1c(-c2ccc(O)cc2)coc2cc(O)ccc12 | / | / | / | / | 48*
COc1ccc(-c2cc(-c3cc(F)ccc3O)[nH]n2)cc1OC | 4 | -3 | 36 | -3 | 115
O=C(Nc1ccc(N2CCOCC2)cc1)c1cc2ccccc2o1 | 74* | -8 | 47 | 3 | 108
CCCCn1c(-c2cc(Cl)ccc2OC)n[nH]c1=S | -4 | 12 | -5 | 1 | 148
CCCc1cc(C(=O)Nc2cccnc2)no1 | 14 | 6 | -1 | 2 | 98
Clc1ccccc1OCCn1cnc2ccccc21 | 51* | 4 | -8 | 0 | 78
Cc1ccccc1-n1nnnc1SCC(=O)Nc1ccc(S(=O)(=O)N2CCCC2)cc1 | 20 | -2 | -4 | -3 | 66
O=C(CSc1ncn[nH]1)c1ccc2c(c1)OCCO2 | 16 | -5 | 24 | -12 | 50
Clc1ccc(SCc2cn3ccsc3n2)cc1 | 30 | / | 58* | -5 | 131
COC(=O)c1cc(OC)c(OC)cc1NC(=O)c1ccccc1 | -4 | -9 | -9 | 2 | 83
COCCCn1cnc2c(c1=O)c1nc3ccccc3nc1n2-c1ccccc1 | -31 | -1 | 20 | 1 | 148
Cn1c2ccc(F)cc2c2ncn(CCN3CCOCC3)c(=O)c21 | 11 | 7 | 9 | 3 | 98
CCN1CCN(C(c2cccs2)C(C)NC(=O)C(C)C)CC1 (stereo not drawn) | 12 | 2 | -2 | -5 | 84
CCOC(=O)c1sc(NC(C)=O)cc1C | 0 | 5 | 4 | 2 | 177
SMILES | RORa activator | Ec RNAP inh | SF1 activator | JNK3 blocker | BAP1 inh
CC(=O)c1ccc(NC(=O)c2noc3c2CCCCC3)cc1 | 50* | 6 | 32 | 4 | 101
COc1cccc(-c2csc(NC(=O)C3CC3)n2)c1 | 74* | 3 | 60* | -11 | 104
O=c1[nH]c2ccccc2c2ccccc12 | / | / | / | / | 92
COc1ccc(Cl)cc1-c1n[nH]c(=S)o1 | -6 | 8 | 22 | 37* | 77
CC(=NC1CCCC1)c1c(C)[nH]n(-c2nc3ccccc3s2)c1=O | 8 | 6 | 71* | -2 | 103
Cc1cc(NCCCN2CCOCC2)n2ncc(-c3ccccc3)c2n1 | 54* | 6 | 107* | 1 | 49
CCN(CC)C(=O)Oc1ccc2c(=O)c(-c3ccc(OC)cc3)c(C)oc2c1 | 60* | 3 | 31 | 1 | 95
COc1ccc(CNC(=O)COc2ccc(S(=O)(=O)NC(C)C)cc2)cc1 | -2 | 11 | 0 | 2 | 107
CC(C)CCNC(=O)C(c1ccco1)N(Cc1cccs1)C(=O)Cn1nnc2ccccc21 (stereo not drawn) | 7 | 2 | -1 | -2 | 92
Nc1nnc(-c2cc3ccccc3oc2=O)s1 | 42 | 6 | 55* | 1 | /
CSCC[C@H](NC(=O)NCc1ccccc1F)C(=O)O | 0 | / | -5 | -4 | 120
Cc1nnc(NC(=O)c2cc3n(n2)C(C(F)(F)F)CC(C2CC2)N3)s1 (stereo not drawn) | 3 | -8 | -7 | -3 | 98
